Experimental data: ChEMBL document CHEMBL3098111, “Discovery of 2,5-diarylnicotinamides as selective orexin-2 receptor antagonists (2-SORAs)” (Bioorg Med Chem Lett, 2013)
Activity calls are given as the source filed them. The rule behind the calls is not given here.

What was measured:
[1] = target: Calcitonin receptor (Homo sapiens) (UniProt P30988); assay: Inhibition of human calcitonin receptor at 10 uM relative to control
[2] = target: Peroxisome proliferator-activated receptor gamma (Homo sapiens) (UniProt P37231); assay: Inhibition of human PPARgamma at 10 uM relative to control
Chain of Peroxisome proliferator-activated receptor gamma (Homo sapiens) (P37231 whole entry): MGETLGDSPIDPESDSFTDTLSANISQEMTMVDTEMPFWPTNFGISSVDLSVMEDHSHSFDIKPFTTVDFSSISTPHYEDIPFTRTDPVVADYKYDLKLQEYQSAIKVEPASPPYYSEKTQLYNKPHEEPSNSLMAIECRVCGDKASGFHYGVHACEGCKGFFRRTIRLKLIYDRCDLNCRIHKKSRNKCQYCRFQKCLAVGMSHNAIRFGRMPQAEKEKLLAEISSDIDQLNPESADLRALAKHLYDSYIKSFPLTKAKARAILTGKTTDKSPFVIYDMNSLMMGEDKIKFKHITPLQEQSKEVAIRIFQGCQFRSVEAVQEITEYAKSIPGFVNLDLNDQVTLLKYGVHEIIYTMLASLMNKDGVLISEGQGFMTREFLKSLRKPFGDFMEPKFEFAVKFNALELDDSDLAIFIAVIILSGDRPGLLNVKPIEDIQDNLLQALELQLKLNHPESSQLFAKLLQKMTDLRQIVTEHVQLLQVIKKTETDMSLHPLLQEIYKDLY

[3] = target: Neuropeptide Y receptor type 1 (Homo sapiens) (UniProt P25929); assay: Inhibition of human neuropeptide YY1 receptor at 10 uM relative to control
Chain of Neuropeptide Y receptor type 1 (Homo sapiens) (P25929 whole entry): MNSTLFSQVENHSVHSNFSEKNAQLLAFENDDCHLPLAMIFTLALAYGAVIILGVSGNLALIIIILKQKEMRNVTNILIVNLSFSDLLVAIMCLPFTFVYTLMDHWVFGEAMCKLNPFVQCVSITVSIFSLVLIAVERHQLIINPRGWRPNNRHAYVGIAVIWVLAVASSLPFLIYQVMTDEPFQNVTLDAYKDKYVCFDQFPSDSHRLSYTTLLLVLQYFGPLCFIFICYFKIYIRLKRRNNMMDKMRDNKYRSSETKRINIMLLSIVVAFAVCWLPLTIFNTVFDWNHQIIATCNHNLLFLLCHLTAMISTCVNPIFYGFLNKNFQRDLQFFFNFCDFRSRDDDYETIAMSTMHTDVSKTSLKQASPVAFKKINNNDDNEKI

[4] = target: C-C chemokine receptor type 5 (Homo sapiens) (UniProt P51681); assay: Inhibition of human CCR5 at 10 uM relative to control
[5] = target: Prostaglandin E2 receptor EP1 subtype (Homo sapiens) (UniProt P34995); assay: Inhibition of human prostanoid EP1 receptor at 10 uM relative to control
[6] = target: Prostaglandin F2-alpha receptor (Homo sapiens) (UniProt P43088); assay: Inhibition of human prostanoid FP receptor at 10 uM relative to control
[7] = target: Estrogen receptor beta (Homo sapiens) (UniProt Q92731); assay: Inhibition of human ERbeta receptor at 10 uM relative to control
[8] = target: Galanin receptor type 1 (Homo sapiens) (UniProt P47211); assay: Inhibition of human GAL1 receptor at 10 uM relative to control
Chain of Galanin receptor type 1 (Homo sapiens) (P47211 whole entry): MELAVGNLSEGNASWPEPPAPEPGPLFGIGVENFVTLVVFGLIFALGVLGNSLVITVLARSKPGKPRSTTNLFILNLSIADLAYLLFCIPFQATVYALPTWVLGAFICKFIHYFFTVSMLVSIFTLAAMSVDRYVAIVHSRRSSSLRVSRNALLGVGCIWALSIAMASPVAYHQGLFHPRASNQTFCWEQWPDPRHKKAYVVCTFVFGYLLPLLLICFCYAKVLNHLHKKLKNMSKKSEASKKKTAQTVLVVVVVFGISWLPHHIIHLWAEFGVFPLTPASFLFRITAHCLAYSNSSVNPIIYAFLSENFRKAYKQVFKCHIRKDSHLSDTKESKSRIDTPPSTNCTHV

[9] = target: Adenosine receptor A3 (Homo sapiens) (UniProt P0DMS8); assay: Inhibition of human adenosine A3 receptor at 10 uM relative to control
Chain of Adenosine receptor A3 (Homo sapiens) (P0DMS8 whole entry): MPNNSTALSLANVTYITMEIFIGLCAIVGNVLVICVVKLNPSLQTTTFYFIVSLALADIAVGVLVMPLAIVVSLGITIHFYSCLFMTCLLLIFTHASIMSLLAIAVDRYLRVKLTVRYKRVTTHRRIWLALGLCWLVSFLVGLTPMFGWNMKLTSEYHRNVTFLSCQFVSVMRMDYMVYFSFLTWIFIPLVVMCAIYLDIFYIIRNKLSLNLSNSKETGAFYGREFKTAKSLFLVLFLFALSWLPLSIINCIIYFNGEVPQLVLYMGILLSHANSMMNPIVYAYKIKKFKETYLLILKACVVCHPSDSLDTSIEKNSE

[10] = target: Tyrosine 3-monooxygenase (Rattus norvegicus) (UniProt P04177); assay: Inhibition of rat tyrosine hydroxylase at 10 uM relative to control
[11] = target: Platelet-activating factor receptor (Homo sapiens) (UniProt P25105); assay: Inhibition of human PAF receptor at 10 uM relative to control
[12] = target: Cathepsin G (Homo sapiens) (UniProt P08311); assay: Inhibition of human cathepsin G at 10 uM relative to control
[13] = target: Glutamate NMDA receptor (Rattus norvegicus) (UniProt P35439+Q00959+Q00960+Q00961+Q62645+Q8VHN2+Q9R1M7); assay: Inhibition of rat NMDA receptor glycine binding site at 10 uM relative to control; assay type: protein-complex assay
[14] = target: Polyunsaturated fatty acid 5-lipoxygenase (Homo sapiens) (UniProt P09917); assay: Inhibition of human 5-lipoxygenase at 10 uM relative to control
Chain of Polyunsaturated fatty acid 5-lipoxygenase (Homo sapiens) (P09917 whole entry): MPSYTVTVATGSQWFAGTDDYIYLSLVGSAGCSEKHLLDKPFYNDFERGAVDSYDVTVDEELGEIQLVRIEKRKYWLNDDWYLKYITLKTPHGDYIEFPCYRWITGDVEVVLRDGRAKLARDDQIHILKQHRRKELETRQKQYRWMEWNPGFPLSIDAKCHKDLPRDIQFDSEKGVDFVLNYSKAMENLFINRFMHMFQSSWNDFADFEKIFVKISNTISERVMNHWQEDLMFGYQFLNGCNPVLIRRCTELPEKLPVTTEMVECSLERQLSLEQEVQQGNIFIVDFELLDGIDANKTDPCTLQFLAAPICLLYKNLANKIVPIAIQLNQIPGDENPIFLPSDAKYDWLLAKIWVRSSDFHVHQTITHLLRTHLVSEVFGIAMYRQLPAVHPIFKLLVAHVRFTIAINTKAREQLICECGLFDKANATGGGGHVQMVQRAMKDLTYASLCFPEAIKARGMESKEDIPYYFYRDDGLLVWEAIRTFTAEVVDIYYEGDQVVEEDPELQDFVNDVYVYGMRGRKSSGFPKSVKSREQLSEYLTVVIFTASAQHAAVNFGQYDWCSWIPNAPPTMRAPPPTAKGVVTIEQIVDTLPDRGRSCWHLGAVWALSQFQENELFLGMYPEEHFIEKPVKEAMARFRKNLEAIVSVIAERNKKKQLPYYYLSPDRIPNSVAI

[15] = target: Adrenergic receptor alpha-1 (Rattus norvegicus) (UniProt P15823+P23944+P43140); assay: Inhibition of rat alpha1 adrenergic receptor at 10 uM relative to control
[16] = target: Caspase-6 (Homo sapiens) (UniProt P55212); assay: Inhibition of human caspase 6 at 10 uM relative to control
[17] = tested on: Rattus norvegicus; assay: Antiinsomnic activity in rat EEG model assessed as increase in REM sleep time at 15 mg/kg, po; assay type: functional, organism-based; parameters: dose 15 mg/kg
Procedure, shortened: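 Rats with EEG telemetry given 15 mg/kg orally during their active period, vehicle 20% Vitamin E TPGS in water. Sleep architecture (active wake, light sleep, delta and REM sleep) scored from EEG.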

[18] = target: Nitric oxide synthase, inducible (Mus musculus) (UniProt P29477); assay: Inhibition of mouse iNOS at 10 uM relative to control
[19] = target: Beta-1 adrenergic receptor (Homo sapiens) (UniProt P08588); assay: Inhibition of human beta1 adrenergic receptor at 10 uM relative to control
[20] = target: Muscarinic acetylcholine receptor M3 (Homo sapiens) (UniProt P20309); assay: Inhibition of human muscarinic M3 receptor at 10 uM relative to control
Chain of Muscarinic acetylcholine receptor M3 (Homo sapiens) (P20309 whole entry, looked up): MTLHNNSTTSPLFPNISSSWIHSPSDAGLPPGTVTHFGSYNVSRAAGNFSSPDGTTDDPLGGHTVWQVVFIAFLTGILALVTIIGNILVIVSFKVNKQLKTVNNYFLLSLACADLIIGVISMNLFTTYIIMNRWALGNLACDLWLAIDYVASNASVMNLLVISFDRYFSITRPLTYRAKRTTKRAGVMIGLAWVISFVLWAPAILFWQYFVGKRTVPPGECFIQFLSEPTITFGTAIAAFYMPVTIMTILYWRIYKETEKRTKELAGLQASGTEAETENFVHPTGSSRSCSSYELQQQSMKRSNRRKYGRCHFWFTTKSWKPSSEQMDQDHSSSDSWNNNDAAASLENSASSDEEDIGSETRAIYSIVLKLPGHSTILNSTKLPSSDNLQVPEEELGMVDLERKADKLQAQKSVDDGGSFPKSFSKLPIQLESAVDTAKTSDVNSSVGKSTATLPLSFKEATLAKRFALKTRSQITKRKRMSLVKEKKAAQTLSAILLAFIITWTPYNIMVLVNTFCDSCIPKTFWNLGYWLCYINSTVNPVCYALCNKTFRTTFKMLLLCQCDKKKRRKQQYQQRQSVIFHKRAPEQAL

[21] = target: 5-hydroxytryptamine receptor 2B (Homo sapiens, UniProt P41595); assay: Inhibition of human 5-HT2B receptor at 0.1 uM relative to control
Chain of 5-hydroxytryptamine receptor 2B (P41595 whole entry): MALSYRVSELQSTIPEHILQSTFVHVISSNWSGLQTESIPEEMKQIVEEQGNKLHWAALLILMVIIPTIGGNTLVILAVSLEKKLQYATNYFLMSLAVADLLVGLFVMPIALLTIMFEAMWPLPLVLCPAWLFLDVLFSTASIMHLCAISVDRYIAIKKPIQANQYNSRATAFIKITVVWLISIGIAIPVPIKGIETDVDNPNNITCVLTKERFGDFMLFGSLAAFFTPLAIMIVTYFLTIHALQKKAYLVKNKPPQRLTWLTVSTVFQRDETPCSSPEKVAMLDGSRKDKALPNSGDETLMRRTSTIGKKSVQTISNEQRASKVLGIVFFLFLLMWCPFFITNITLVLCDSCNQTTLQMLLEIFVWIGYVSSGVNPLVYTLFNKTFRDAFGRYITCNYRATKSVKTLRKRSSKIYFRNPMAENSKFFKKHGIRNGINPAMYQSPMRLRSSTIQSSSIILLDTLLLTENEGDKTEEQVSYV

[22] = species on record: Rattus norvegicus; assay: Inhibition of rat GABAB receptor at 10 uM relative to control
[23] = target: 5-hydroxytryptamine receptor 4 (Cavia porcellus) (UniProt O70528); assay: Inhibition of guinea pig 5-HT4 receptor at 10 uM relative to control
[24] = target: Vasoactive intestinal polypeptide receptor 1 (Homo sapiens) (UniProt P32241); assay: Inhibition of human VIP1 receptor at 10 uM relative to control
[25] = target: Alpha-2A adrenergic receptor (Homo sapiens) (UniProt P08913); assay: Inhibition of human alpha2A adrenergic receptor at 10 uM relative to control
Chain of Alpha-2A adrenergic receptor (Homo sapiens) (P08913 whole entry): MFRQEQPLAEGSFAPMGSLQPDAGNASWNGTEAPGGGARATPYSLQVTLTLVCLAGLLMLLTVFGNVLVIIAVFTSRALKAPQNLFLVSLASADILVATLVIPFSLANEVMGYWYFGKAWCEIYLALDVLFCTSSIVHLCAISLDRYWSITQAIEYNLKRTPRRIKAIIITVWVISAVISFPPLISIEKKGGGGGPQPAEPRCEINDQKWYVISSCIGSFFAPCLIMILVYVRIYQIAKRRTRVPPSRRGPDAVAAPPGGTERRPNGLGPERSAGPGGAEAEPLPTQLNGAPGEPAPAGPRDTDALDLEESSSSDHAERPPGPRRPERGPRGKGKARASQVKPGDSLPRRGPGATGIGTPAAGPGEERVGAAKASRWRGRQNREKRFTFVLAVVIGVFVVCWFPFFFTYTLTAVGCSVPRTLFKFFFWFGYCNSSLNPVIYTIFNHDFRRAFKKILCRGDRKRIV

[26] = target: 5-hydroxytryptamine receptor 1B (Rattus norvegicus) (UniProt P28564); assay: Inhibition of rat 5-HT1B receptor at 10 nM relative to control
Chain of 5-hydroxytryptamine receptor 1B (Rattus norvegicus) (P28564 whole entry): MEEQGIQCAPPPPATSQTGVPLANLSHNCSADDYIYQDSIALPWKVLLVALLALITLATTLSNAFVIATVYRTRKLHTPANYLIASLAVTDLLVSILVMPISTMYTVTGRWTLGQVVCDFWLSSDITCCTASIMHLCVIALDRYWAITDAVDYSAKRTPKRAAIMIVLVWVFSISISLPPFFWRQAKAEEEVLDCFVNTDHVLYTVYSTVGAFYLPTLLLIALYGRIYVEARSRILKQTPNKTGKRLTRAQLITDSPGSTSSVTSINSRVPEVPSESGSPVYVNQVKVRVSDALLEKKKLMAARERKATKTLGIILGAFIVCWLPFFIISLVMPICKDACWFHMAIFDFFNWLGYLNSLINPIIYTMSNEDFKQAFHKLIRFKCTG

[27] = species on record: Rattus norvegicus; assay: Inhibition of rat GABAA central type receptor muscimol binding site at 10 uM relative to control
[28] = target: Prostacyclin receptor (Homo sapiens) (UniProt P43119); assay: Inhibition of human prostanoid IP receptor at 10 uM relative to control
[29] = target: 5-hydroxytryptamine receptor 3A (Homo sapiens) (UniProt P46098); assay: Inhibition of human 5-HT3 receptor at 10 uM relative to control
[30] = species on record: Rattus norvegicus; assay: Inhibition of rat GABAA chloride channel TBOB binding site at 10 uM relative to control
[31] = target: Somatostatin receptor type 2 (Homo sapiens) (UniProt P30874); assay: Inhibition of human SST2 receptor at 10 uM relative to control
[32] = target: Oxytocin receptor (Homo sapiens) (UniProt P30559); assay: Inhibition of human oxytocin receptor at 10 uM relative to control
[33] = species on record: Rattus norvegicus; assay: Inhibition of rat ATP-sensitive potassium channel at 10 uM relative to control
[34] = species on record: Cavia porcellus; assay: Inhibition of guinea pig adenosine transporter at 1 uM relative to control
[35] = target: Prostaglandin E2 receptor EP3 subtype (Homo sapiens) (UniProt P43115); assay: Inhibition of human prostanoid EP3 receptor at 10 uM relative to control
Chain of Prostaglandin E2 receptor EP3 subtype (Homo sapiens) (P43115 whole entry): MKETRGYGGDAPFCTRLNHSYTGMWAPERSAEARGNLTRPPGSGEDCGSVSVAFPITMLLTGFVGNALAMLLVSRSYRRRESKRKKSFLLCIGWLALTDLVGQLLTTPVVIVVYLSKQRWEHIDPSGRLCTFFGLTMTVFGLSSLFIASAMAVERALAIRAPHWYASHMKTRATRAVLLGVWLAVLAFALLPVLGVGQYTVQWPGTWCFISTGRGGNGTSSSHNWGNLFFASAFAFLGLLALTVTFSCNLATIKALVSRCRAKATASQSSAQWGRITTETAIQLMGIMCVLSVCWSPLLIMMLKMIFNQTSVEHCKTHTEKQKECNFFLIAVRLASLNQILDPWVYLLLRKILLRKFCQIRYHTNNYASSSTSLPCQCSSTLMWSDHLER

[36] = target: 5-hydroxytryptamine receptor 1B (Rattus norvegicus) (UniProt P28564); assay: Inhibition of rat 5-HT1B receptor at 0.1 uM relative to control
[37] = target: Mu-type opioid receptor (Homo sapiens, UniProt P35372); assay: Inhibition of human mu opioid receptor at 10 nM relative to control
Chain of Mu-type opioid receptor (P35372 whole entry): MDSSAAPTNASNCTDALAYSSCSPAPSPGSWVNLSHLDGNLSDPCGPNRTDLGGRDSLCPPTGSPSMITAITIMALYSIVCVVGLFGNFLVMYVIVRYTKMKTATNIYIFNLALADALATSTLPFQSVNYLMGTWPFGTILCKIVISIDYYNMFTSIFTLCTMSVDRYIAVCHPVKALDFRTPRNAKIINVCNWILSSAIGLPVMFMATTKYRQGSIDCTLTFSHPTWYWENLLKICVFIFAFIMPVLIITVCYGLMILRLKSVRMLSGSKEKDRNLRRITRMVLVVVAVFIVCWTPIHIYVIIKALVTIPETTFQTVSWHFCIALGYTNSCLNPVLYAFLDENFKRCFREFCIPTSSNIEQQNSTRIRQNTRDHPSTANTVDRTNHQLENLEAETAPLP

[38] = species on record: Rattus norvegicus; assay: Inhibition of rat N-type calcium channel at 10 uM relative to control
[39] = target: Vascular endothelial growth factor receptor 1 (Homo sapiens) (UniProt P17948); assay: Inhibition of human FLT1 at 10 uM relative to control

inhibition [1]: 9%
inhibition [2]: 3%
inhibition [3]: 23%
inhibition [4]: 11%
inhibition [5]: 10%
inhibition [6]: 19%
inhibition [7]: -7%
inhibition [8]: 3%
inhibition [9]: 33%
inhibition [10]: -3%
inhibition [11]: 31%
inhibition [12]: -8%
inhibition [13]: 9%
inhibition [14]: 44%
inhibition [15]: -4%
inhibition [16]: 7%
inhibition [18]: 2%
inhibition [19]: 9%
inhibition [20]: -2%
inhibition [21]: 6%
inhibition [22]: 0%
inhibition [23]: 22%
inhibition [24]: 6%
inhibition [25]: 19%
inhibition [26]: -4%
inhibition [27]: 9%
inhibition [28]: -2%
inhibition [29]: -3%
inhibition [30]: 8%
inhibition [31]: -3%
inhibition [32]: 14%
inhibition [33]: 0%
inhibition [34]: 32%
inhibition [35]: 19%
inhibition [36]: 9%
inhibition [37]: -3%
inhibition [38]: 2%
inhibition [39]: 20%
SMILES: COc1ccc(CNC(=O)c2cc(-c3cc(Cl)cc(Cl)c3)cnc2-c2cccnc2)cc1OC
Activity [17]: Active
